Activity calls are given as the source filed them. The rule behind the calls is not given here.

Consider 16 compounds from ChEMBL document CHEMBL2321857, “Synthesis, topoisomerase-targeting activity and growth inhibition of lycobetaine analogs” (Bioorg Med Chem, 2013).

Assay [1] concerns the target T1, DNA topoisomerase 1 (Homo sapiens) (UniProt P11387).
T1 sequence (whole entry): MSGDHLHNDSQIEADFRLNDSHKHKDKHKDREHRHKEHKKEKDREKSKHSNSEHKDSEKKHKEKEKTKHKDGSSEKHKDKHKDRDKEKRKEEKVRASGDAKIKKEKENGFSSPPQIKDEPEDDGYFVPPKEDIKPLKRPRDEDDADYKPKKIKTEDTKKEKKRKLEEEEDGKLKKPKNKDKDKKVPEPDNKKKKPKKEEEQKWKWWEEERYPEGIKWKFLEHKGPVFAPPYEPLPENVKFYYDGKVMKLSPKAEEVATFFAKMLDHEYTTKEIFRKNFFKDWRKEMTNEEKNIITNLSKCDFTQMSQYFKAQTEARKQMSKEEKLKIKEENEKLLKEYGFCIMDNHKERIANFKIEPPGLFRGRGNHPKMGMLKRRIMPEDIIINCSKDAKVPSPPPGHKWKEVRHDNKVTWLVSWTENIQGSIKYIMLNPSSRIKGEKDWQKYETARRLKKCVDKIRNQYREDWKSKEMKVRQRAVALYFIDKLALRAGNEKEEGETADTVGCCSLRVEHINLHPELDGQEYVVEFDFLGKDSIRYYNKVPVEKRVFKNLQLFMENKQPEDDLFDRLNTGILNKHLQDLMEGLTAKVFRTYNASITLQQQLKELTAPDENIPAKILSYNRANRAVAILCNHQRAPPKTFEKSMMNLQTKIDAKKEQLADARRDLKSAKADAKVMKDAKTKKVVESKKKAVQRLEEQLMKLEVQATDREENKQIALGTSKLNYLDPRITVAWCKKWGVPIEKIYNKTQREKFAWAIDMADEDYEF
Kind of assay: Stabilization of topoisomerase 1/DNA complex in human A431 cells. The class given is cell-based. Conditions: A-431. In short, it runs like this: (§1)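 A431 cells were grown 72 h, then treated 1 h serum-free (10–100 µM; 1% DMSO control). Cells were lysed in sarkosyl TE buffer, and lysate was spun on a CsCl step gradient at 100,000 × g for 24 h at 20 °C. Fractions were measured by A260 and slot-blotted. Topo I, IIα or IIβ was immunodetected by chemiluminescence and expressed as T/C% per DNA content. Three experiments.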

Assay [2] concerns the target DNA topoisomerase 2-alpha (Homo sapiens) (UniProt P11388). The assay can be described thus: Inhibition of topoisomerase 2alpha in human A431 cells assessed as DNA peak fractions level after 1 hr by ICE assay. Conditions: A-431. The class given is cell-based. In short, it runs like this:
as §1

A short description of assay [3]: Growth inhibition of human GXF251L cells after 72 hrs by SRB assay. The class given is functional. To be noted: GXF 251L. In short, it runs like this: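 GXF251L gastric xenograft-derived cells in RPMI-1640 with 10% FCS were seeded at 6000 cells/well and grown 24 h. They were then exposed 72 h in serum-containing medium with 1% DMSO final. Cells were fixed with TCA for 1 h at 4 °C and stained with 0.4% SRB. Dye was dissolved in 10 mM Tris pH 10.5 and read at 570 nm. IC50 vs DMSO control; three independent experiments.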
(In general: In SRB staining, fixed cells bind dye roughly in proportion to their protein.)

In assay [4] the target is DNA topoisomerase 2-alpha (Homo sapiens) (UniProt P11388). Kind of assay: Inhibition of human recombinant topoisomerase 2alpha-mediated decatenation of kDNA at 50 uM after 60 mins by ethidium bromide staining based gel electrophoresis analysis. In outline:
(§2)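 Recombinant human topo IIα or IIβ (40 ng) was incubated with 200 ng Crithidia kDNA. Buffer: 50 mM Tris/HCl pH 7.9, 120 mM KCl, 10 mM MgCl2, 1 mM ATP, 0.5 mM DTT, 0.5 mM EDTA, 0.03 mg/mL BSA. Incubation 60 min at 37 °C. Stopped with proteinase K/SDS, digested 30 min, run on 1% agarose and stained with ethidium bromide. Decatenated minicircle signal as T/C% vs DMSO; three experiments.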

The target in assay [5] is DNA topoisomerase 2-beta (Homo sapiens) (UniProt Q02880). Kind of assay: Inhibition of human recombinant topoisomerase 2beta-mediated decatenation of kDNA at 30 uM after 60 mins by ethidium bromide staining based gel electrophoresis analysis. In short, it runs like this: as §2
Assay [6] concerns the target T1, DNA topoisomerase 1 (Homo sapiens). Kind of assay: Inhibition of human recombinant topoisomerase 1-mediated relaxation of supercoiled pUC18 plasmid DNA in human MCF7 cells nuclear extracts at 10 uM after 30 mins by ethidium bromide staining based gel electrophoresis analysis. It is filed as cell-free. In outline:
(§3)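 Topo I activity came from MCF-7 nuclear extract (0.3 µL) acting on 250 ng supercoiled pUC18. Buffer: 10 mM Tris/HCl pH 7.9, 50 mM KCl, 10 mM MgCl2, 0.5 mM DTT, 0.5 mM EDTA, 0.03 mg/mL BSA, no ATP. Incubation 30 min at 37 °C. Stopped with SDS, then proteinase K digest. Run on 1% agarose TAE gel and stained with ethidium bromide afterward. Scored as lowest inhibiting concentration from 10, 30, 50 or 100 µM.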

The target of assay [7] is DNA topoisomerase 2-beta (Homo sapiens) (UniProt Q02880). Kind of assay: Inhibition of topoisomerase 2beta in human A431 cells assessed as DNA peak fractions level after 1 hr by ICE assay. It is filed as cell-based. To be noted: A-431. In outline:
as §1

Assay [8] deals with T1, DNA topoisomerase 1 (Homo sapiens). The assay can be described thus: Inhibition of human recombinant topoisomerase 1-mediated relaxation of supercoiled pUC18 plasmid DNA in human MCF7 cells nuclear extracts at 100 uM after 30 mins by ethidium bromide staining based gel electrophoresis analysis. It is filed as cell-free. In outline:
as §3

Assay [9] concerns the target DNA topoisomerase 2-beta (Homo sapiens) (UniProt Q02880). Kind of assay: Inhibition of human recombinant topoisomerase 2beta-mediated decatenation of kDNA at 100 uM after 60 mins by ethidium bromide staining based gel electrophoresis analysis. In outline:
as §2

In assay [10] the target is T1, DNA topoisomerase 1 (Homo sapiens). Kind of assay: Inhibition of human recombinant topoisomerase 1-mediated relaxation of supercoiled pUC18 plasmid DNA in human MCF7 cells nuclear extracts at 50 uM after 30 mins by ethidium bromide staining based gel electrophoresis analysis. It is filed as cell-free. In short, it runs like this:
as §3

The target in assay [11] is DNA topoisomerase 2-alpha (Homo sapiens) (UniProt P11388). The assay can be described thus: Inhibition of human recombinant topoisomerase 2alpha-mediated decatenation of kDNA at 100 uM after 60 mins by ethidium bromide staining based gel electrophoresis analysis. In outline: as §2
For assay [12], the target named is DNA topoisomerase 2-beta (Homo sapiens) (UniProt Q02880). Kind of assay: Inhibition of human recombinant topoisomerase 2beta-mediated decatenation of kDNA up to 50 uM after 60 mins by ethidium bromide staining based gel electrophoresis analysis. In outline:
as §2

In assay [13] the target is DNA topoisomerase 2-alpha (Homo sapiens) (UniProt P11388). Kind of assay: Inhibition of human recombinant topoisomerase 2alpha-mediated decatenation of kDNA up to 50 uM after 60 mins by ethidium bromide staining based gel electrophoresis analysis. In outline:
as §2

Sequence of DNA topoisomerase 2-alpha (Homo sapiens) (P11388 whole entry): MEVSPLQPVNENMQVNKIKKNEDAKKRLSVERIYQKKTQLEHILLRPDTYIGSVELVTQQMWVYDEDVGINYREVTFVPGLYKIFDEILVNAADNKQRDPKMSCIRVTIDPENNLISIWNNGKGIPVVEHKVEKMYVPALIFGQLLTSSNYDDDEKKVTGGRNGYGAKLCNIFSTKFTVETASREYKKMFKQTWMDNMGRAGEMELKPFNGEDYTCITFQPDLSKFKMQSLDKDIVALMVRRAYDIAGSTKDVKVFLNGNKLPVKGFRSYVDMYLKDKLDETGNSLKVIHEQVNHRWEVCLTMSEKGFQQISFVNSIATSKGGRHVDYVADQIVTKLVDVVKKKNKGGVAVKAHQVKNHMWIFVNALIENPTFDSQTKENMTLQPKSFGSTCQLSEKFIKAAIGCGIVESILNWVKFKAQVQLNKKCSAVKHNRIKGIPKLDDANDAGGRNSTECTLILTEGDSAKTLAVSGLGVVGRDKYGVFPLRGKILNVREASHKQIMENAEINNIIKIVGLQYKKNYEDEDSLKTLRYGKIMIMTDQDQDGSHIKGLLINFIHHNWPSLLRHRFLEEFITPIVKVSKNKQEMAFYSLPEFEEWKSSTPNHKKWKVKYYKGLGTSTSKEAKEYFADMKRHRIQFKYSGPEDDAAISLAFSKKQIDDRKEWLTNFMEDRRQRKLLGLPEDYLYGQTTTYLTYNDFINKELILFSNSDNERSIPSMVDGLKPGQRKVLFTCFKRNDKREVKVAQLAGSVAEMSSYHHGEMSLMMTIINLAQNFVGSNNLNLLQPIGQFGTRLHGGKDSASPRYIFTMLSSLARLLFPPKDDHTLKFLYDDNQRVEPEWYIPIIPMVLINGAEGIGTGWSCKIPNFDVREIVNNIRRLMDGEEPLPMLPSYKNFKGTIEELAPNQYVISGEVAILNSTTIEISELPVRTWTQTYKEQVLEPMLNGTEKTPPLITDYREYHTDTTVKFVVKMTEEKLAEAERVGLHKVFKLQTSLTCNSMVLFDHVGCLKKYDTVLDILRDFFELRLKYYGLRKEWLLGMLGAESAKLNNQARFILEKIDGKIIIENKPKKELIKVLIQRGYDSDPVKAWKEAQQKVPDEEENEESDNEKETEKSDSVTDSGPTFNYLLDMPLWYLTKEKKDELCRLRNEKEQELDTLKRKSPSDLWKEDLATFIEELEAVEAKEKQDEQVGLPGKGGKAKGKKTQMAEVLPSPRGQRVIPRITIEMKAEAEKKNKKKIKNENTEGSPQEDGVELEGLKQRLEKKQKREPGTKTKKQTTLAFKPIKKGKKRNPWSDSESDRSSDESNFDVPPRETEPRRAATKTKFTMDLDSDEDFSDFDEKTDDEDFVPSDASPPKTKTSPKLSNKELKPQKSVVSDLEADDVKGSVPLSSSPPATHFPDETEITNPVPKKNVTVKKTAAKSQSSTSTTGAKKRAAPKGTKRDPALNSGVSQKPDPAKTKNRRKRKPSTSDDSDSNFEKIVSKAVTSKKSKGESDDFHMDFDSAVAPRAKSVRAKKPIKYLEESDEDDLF
Sequence of DNA topoisomerase 2-beta (Homo sapiens) (Q02880 whole entry): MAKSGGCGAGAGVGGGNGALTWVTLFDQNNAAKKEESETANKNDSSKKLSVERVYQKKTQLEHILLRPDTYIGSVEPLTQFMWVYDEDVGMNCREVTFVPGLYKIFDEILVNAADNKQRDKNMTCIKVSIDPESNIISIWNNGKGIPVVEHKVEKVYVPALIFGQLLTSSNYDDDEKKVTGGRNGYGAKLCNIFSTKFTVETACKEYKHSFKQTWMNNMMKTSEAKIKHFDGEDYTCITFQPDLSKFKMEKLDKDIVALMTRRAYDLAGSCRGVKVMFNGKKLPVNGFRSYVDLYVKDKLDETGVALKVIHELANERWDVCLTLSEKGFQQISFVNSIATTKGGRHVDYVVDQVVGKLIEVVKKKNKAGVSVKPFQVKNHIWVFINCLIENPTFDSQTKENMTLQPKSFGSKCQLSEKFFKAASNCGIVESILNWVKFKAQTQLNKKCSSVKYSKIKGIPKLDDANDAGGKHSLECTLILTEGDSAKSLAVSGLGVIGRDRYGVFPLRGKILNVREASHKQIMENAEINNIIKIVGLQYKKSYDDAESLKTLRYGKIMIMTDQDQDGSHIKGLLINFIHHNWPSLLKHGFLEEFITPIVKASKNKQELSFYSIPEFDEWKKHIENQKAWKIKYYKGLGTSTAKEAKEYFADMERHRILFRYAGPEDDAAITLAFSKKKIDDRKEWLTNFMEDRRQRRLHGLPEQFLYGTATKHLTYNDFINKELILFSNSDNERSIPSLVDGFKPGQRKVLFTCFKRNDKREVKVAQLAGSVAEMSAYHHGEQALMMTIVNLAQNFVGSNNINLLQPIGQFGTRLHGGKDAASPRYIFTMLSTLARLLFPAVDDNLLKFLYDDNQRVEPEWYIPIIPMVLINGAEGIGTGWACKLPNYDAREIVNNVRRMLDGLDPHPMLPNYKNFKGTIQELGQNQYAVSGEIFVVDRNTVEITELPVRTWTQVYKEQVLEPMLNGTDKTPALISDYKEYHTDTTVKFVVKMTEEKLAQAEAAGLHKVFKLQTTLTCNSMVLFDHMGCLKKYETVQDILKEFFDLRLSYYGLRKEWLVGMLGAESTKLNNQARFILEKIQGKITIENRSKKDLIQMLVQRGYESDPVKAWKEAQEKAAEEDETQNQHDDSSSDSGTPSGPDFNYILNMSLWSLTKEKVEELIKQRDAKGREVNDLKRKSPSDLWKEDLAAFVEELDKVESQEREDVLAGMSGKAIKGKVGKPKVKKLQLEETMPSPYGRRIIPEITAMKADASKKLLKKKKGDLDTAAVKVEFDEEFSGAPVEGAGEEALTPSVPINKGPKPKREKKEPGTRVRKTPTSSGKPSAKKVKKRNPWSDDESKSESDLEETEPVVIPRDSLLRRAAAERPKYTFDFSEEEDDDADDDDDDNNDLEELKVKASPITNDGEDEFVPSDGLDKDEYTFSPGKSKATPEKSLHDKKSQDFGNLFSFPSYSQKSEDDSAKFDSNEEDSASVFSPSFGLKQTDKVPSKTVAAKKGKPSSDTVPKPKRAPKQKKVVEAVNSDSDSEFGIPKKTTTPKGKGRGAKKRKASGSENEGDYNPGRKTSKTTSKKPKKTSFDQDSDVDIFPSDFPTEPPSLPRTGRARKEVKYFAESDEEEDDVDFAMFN

For `Oc1cc2c3c(c1)c1cc4c(cc1c[n+]3CC2)OCO4` [LYCOBETAINE], the result in [1] was inactive. For the same compound, the inhibition result in assay [2] and in [7] was “Dose-dependent effect” each time. The compound further showed an IC50 in assay [3] of 3.2 µM. Further, the inhibition result in assay [4], in assay [5] and in assay [6] was “Active” throughout.
Turning to `COc1cc2cnc3ccc(O)cc3c2cc1OC`, the IC50 in assay [3] was 26 µM. Also, in assay [8], the inhibition result is “inactive”.
The compound `COc1ccc2ncc3cc(OC)c(OC)cc3c2c1` displayed a concentration for half-maximal inhibition (IC50) in [3] of 41.1 µM. In addition, the inhibition entry in assay [8] is “inactive”.
For `c1ccc2c(c1)ncc1cc3c(cc12)OCO3` [TRISPHAERIDINE] the same measures were 12 µM and “inactive”.
In assay [3], `Oc1ccc2ncc3cc4c(cc3c2c1)OCO4` came in with an IC50 of 17.3 µM. The inhibition result in assay [8] was “inactive”.
Take `C[n+]1cc2cc3c(cc2c2cc(O)ccc21)OCO3`: in assay [3], the IC50 was 1.6 µM. Moreover, the inhibition entry in [4], in assay [5] and in assay [6] was “Active” each time.
For `COc1ccc2c(c1)c1cc3c(cc1c[n+]2C)OCO3`, in assay [3], the IC50 turned out to be 0.9 µM. The inhibition result in assay [4], in assay [5] and in [6] was “Active” throughout.
Take `COc1cc2c[n+](C)c3ccc(O)cc3c2cc1OC`: the IC50 in assay [3] came out at 18.8 µM. Moreover, the inhibition result in assay [9] and in assay [11] was “inactive” throughout. Moreover, the inhibition result in assay [10] is “Active”.
Turning to `COc1ccc2c(c1)c1ccccc1c[n+]2C`, the IC50 in [3] worked out at 4 µM. Further, the inhibition entry in [9], in assay [6] and in assay [11] was “Active” each time.
Turning to `COc1ccc2ncc3cc4c(cc3c2c1)OCO4`, the IC50 in assay [3] was 12.1 µM. Moreover, the inhibition entry in assay [8] is “inactive”.
The compound `COc1ccc2cnc3ccc(O)cc3c2c1` displayed a concentration for half-maximal inhibition (IC50) in [3] of 40.6 µM. Moreover, the inhibition result in assay [8] is “inactive”.
In turn, `COc1ccc2c(c1)c[n+](C)c1ccc(O)cc21` came in with an IC50 in assay [3] of 5.4 µM. The inhibition entry in assay [9] and in [11] was “inactive” throughout. Also, the inhibition result in assay [6] is “Active”.
For the compound `COc1ccc2c(c1)c1cc(OC)c(OC)cc1c[n+]2C`, the IC50 in assay [3] was found to be 7.8 µM. In addition, the inhibition result in [6] and in assay [11] was “Active” each time.
Compound `COc1ccc2c[n+](C)c3ccc(O)cc3c2c1` displayed a concentration for half-maximal inhibition (IC50) in assay [3] of 8.4 µM. In addition, the inhibition result in assay [8], in [12] and in assay [13] was “inactive” each time.
For `C[n+]1cc2cc3c(cc2c2ccccc21)OCO3`, half-maximal inhibition in assay [3] (IC50) was put at 1.9 µM. Besides, the inhibition entry in [6] was “Active”. The inhibition entry in assay [12] and in assay [13] was “inactive” in each case.
As to `COc1ccc2c(cnc3ccc(O)cc32)c1`, the IC50 in [3] was above 50 µM. In addition, in [8], the inhibition entry was “inactive”.

The IC50 is the midpoint of a concentration-inhibition curve.
